The source of these data is article PMC4550695 (mBio, 2015).

Data set [1] has as its target T1, P. aeruginosa AmiC (Pseudomonas aeruginosa, UniProt P27017). Briefly: Microscale thermophoresis binding to recombinant AmiC. Particulars: for affinity for / interaction with AmiC, in words: MST, pH 7.5, 25°C. In a few lines: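 His-tagged codon-optimised AmiC expressed in E. coli Rosetta2(DE3), purified by IMAC and gel filtration, RED-NHS labelled or unlabelled depending on ligand. AmiC at 50 nM final, mixed with 1:1 serial ligand dilutions in 50 mM Tris-HCl pH 7.5, 150 mM NaCl, 10 mM MgCl2, 0.05% Tween 20. After 5 min incubation, read at 25°C (laser 5/30/5 s); three independent pipettings; KD fitted by mass-action equation.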
For orientation: Microscale thermophoresis detects binding through changes in fluorescence in a small temperature gradient.

Data set [2] concerns P. aeruginosa MPAO1. The data set is described as follows: Biofilm formation under static conditions, P. aeruginosa MPAO1. Format: cell-based, Pseudomonas aeruginosa. Particulars: isatin 10^−5 M alone, 24 h. In a few lines: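 Uses a GFP-plasmid (pSMC2.1) strain; overnight preculture at 37°C diluted into LB with 400 µg/ml kanamycin. Test compound added at 2 h of subculture from DMSO/water (5/95) stock, final DMSO under 0.2%, DMSO-matched controls. After 3 h more, cells pelleted, resuspended in 0.9% NaCl at OD600 0.1, 2 h static attachment on glass slides, then LB 24 h static at 37°C. PBS-rinsed, heat fixed, CLSM/COMSTAT.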

The conditions of data set [3]: endogenous, usual order; ref [52]; cited from earlier work.
Data set [4] addresses T1, P. aeruginosa AmiC. Particulars: ref [36]; cited from earlier work.
The test system of data set [5] is membrane of P. aeruginosa. To be noted: inducing increased virulence; ref [14]; cited from earlier work.
The test system of data set [6] is ami operon of P. aeruginosa. Briefly: qRT-PCR of ami operon mRNA. It is filed as cell-based, Pseudomonas aeruginosa. To be noted: BNP 10^−6 M; data not shown. For orientation: Quantitative PCR measures a nucleic acid by following its amplification.
Data set [7] concerns NPR-A receptor. Particulars: mammalian cells; ref [25]; cited from earlier work.
The test system of data set [8] is P. aeruginosa PA14. The data set is described as follows: Biofilm formation under dynamic conditions, P. aeruginosa PA14 wild type. Format: cell-based, Pseudomonas aeruginosa. Particulars: 24 h.
Data set [9] has as its system Caenorhabditis elegans. Particulars: ref [16]; cited from earlier work.
The subject of data set [10] is P. aeruginosa cAMP. To be noted: ref [17]; cited from earlier work.
The subject of data set [11] is PA14 ΔamiC strain. Briefly: Biofilm formation under dynamic conditions, PA14 ΔamiC strain. Particulars: BNP 10^−7 M, 24 h, P < 0.05, eight samples from three experiments. It is filed as cell-based, Pseudomonas aeruginosa.
The subject of data set [12] is NPR-C receptor. To be noted: mammalian cells; ref [25]; cited from earlier work.

T1 sequence (P27017 whole entry): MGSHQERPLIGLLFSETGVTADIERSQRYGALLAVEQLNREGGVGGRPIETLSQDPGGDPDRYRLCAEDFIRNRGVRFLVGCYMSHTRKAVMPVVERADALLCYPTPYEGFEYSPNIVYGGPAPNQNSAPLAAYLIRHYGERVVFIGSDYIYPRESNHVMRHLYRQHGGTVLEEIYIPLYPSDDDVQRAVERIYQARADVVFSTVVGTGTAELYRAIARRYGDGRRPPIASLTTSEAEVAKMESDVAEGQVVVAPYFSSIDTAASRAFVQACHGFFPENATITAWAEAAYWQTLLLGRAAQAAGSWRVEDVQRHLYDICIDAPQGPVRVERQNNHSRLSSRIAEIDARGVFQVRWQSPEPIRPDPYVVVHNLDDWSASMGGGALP

Usually Kd stands for the equilibrium constant for the complex coming apart. For the molecule `O=C1Nc2ccccc2C1=O` [isatin, indole-2,3-dione], in data set [1], the Kd stood at 600 ± 200 µM. The “effect of isatin alone on organization of the biofilm” value in data set [2] is “more irregular, with the presence of large water channels”. Moreover, in data set [2] (two independent experiments), the “effect of isatin alone on biomass and thickness of the biofilm” value was “limited and nonsignificant increase”. Further, the “normal blood isatin concentration” value in data set [3] is 0.3 to 1.3 µM.
Turning to `CC(N)=O` [acetamide], the “effect of acetamide on ami operon transcription via AmiC” value in [4] is “triggering the transcription of the whole ami operon”.
As for dynorphin, the “crossing of the membrane of P. aeruginosa” value in [5] is listed as “able to freely cross the membrane”.
Turning to brain natriuretic peptide [BNP], in [6], the “whole ami operon transcriptional activity” value is “no significant effect”. Also, the “affinity for NPR-A” value in data set [7] is on record as “strongly binds”. In data set [8] (10^−6 M, PA14, dynamic (flow cell), LB, 37°C, vs control, P < 0.001), the “change of biofilm average thickness” value is reported as −76.0 ± 4.8%. Moreover, the “change of biofilm volume” value in data set [8] (10^−6 M, PA14, dynamic (flow cell), LB, 37°C, vs control, P < 0.001, CNP: ten samples from six experiments, BNP: six samples from two experiments) is on record as −80.3% ± 4.4%. Besides, the “number and mean size of mushroom-like structures in the biofilm” value in [8] (10^−6 M, PA14, dynamic, confocal microscopy) was “reduction of the number and mean size of mushroom-like structures”. Besides, the “change of biofilm formation” value in data set [8] (BNP 10^−7 M, PA14 wild type, dynamic, P < 0.001, nine samples from three experiments) is −75.1% ± 9.9%. Also, the “effect on P. aeruginosa virulence for Caenorhabditis elegans” value in [9] was “without effect”. For the same molecule, the “affinity for / interaction with AmiC, in words” value in data set [1] was “no affinity for AmiC”. Further, the “intrabacterial cAMP” value in data set [10] was “did not modify intrabacterial cAMP levels”. Further, the “change of biofilm formation in ΔamiC mutant” value in data set [11] is −70.8% ± 12.1%. The “affinity for NPR-C” value in [12] was “weak affinity”.

B1: osteocrin: specific NPR-C agonist, synthesized by J. Leprince (peptide, UniProt P61366 28-133, looked up)
Osteocrin: VDVTTTEAFDSGVIDVQSTPTVREEKSATDLTAKLLLLDELVSLENDVIETKKKRSFSGFGSPLDRLSAGSVDHKGKQRKVVDHPKRRFGIPMDRIGRNRLSNSRG
modifications: Osteocrin
For the molecule B1, in data set [1], the “affinity for / interaction with AmiC, in words” value was “very strong interaction”.
